Screening data (PubChem BioAssay)
Compounds with a hit are over-represented: about 3.8% of the library has one in this group of screens.
HSF1 activator – increases HSF-1 driven luciferase reporter signal; NIH3T3-HGL HSF-1 luciferase reporter, MG132, 8 h; 100% = twice DMSO control signal; activation, % at 9 µM; hit rate 1.7% among 300,000;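 active = mean replicate activation of at least 50% with a set share of replicates each reaching 50%; inconclusive = only one of those two conditions met; inactive = mean below 50% and too few replicates reaching it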
HSF1 inhib – HSF1 inhibition | NIH3T3-HGL HSE-luciferase, MG132-induced, luminescence 8 h; active compounds read low | activity change, negative = inhibition, % at 7.5 µM (by protocol) | hit rate 0.77% among 300,000;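 active = more than half of replicate wells show activity change below -50%, luminescence cut by over half; inconclusive = some wells, but at most half, below -50%; inactive = no replicate well below -50%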;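 also: luciferase reports HSF-1 transcriptional activity via heat shock element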
NS3 helicase inh – inhibitors of Hepatitis C virus NS3 helicase. hit rate 0.56% among 290,000. NS3 helicase DNA unwinding, Cy5 molecular beacon fluorescence. inhibition, % at 10.9 µM;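 active = inhibition above the mean of all tested compounds plus 3 SD, set per campaign, cut at about 35% in these data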
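assay system = NS3 helicase fragment of HCV | buffer or medium = MOPS pH 6.5, MgCl2, DTT, Tween20, BSA | timing = 60 min unwinding reaction at 25 °C after ATP addition | signal = Cy5 beacon fluorescence read at start and 1 h | read-out basis = % inhibition of unwinding | control set = low DMSO, high thioflavine S at 110 µM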
Lipid droplet – hepatic lipid droplet formation modulation; hit rate 0.4% among 240,000; AID 1656; AML12 mouse hepatocytes, oleate lipid droplets, BODIPY imaging; inhibition, % at 6.5 µM;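 active = lipid droplet intensity inhibited by at least 50%, with more than 500 cells counted; inconclusive = wells with under 300 cells, treated as cytotoxic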
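Assay system: AML12 mouse liver cells | Compound: 6.5 µM single-point dosing | Schedule: Overnight exposure | Technique: Fluorescence imaging, 20x objective, two fields per well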
HSP90 refold inh – HSP90 refolding inhibition in rabbit reticulocyte lysate; luciferase refolding luminescence, 3 h; inhibition, % at 5.6 µM; hit rate 0.91% among 290,000;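 active = inhibition above the screen-wide mean plus 3 SD, computed separately per campaign, cut at about 16% in these data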;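 also: inhibitors lower the luminescence because luciferase stays unfolded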
NS3 helicase cf – confirmation of Hepatitis C virus NS3 helicase inhibitors. shares compounds with NS3 helicase inh. NS3 helicase DNA unwinding, Cy5 molecular beacon fluorescence. inhibition, % at 10.9 µM. hit rate 31% among 1,600. AID 1943;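 active = inhibition above the mean of all tested compounds plus 3 SD, cutoff set per campaign, cut at about 36% in these data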
DNA FID counter – intercalator displacement, NS3 helicase counter-screen; inhibition, % at 7.9 µM; AID 1945; DNA fluorescent intercalator displacement, fluorescence; shares compounds with NS3 helicase inh; hit rate 4% among 1,600; in the data active = inhibition above about 37%;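 also: higher means more displacement of ethidium bromide from the DNA hairpin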
FID counter DR – DNA intercalator displacement in dose response; shares compounds with NS3 helicase inh; fluorescent intercalator displacement from DNA, fluorescence; IC50, µM; 120 tested, under 10 active; AID 2172; call rule not given here
Of the large screens only hits and unclear results are named; the others gave an inactive call (follow-up assays come after a bar, where shown).

COc1ccc2nc(Nc3ccc4c(c3)OCO4)sc2c1	none
Cc1ccc(-n2cccc2/C=C2\C(=N)N3N=C(C(C)C)SC3=NC2=O)cc1	NS3 helicase inh 42 | NS3 helicase cf inactive | DNA FID counter inactive
Cc1cccc(NC(=O)CC2Nc3cccc4cccc(c34)NC2=O)c1 (centres undefined)	NS3 helicase inh 45 (no result: Lipid droplet) | NS3 helicase cf inactive | DNA FID counter inactive
CCCOc1ccc(/C(O)=C2\C(=O)C(=O)N(c3ccccn3)C2c2ccccc2F)cc1C (centres undefined)	NS3 helicase inh 47 | NS3 helicase cf 94 | DNA FID counter inactive | FID counter DR inactive
COc1ccc(N(C)C(=O)c2oc(=O)c3ccccc3c2-c2ccc(C)cc2)c(OC)c1	none
C[Si](C)(C)n1ccnc1	none
O=C(O)/C=C/C(=O)NNC(=O)c1cccc(Br)c1	none
CC(C)(C)NC(=O)NC(=O)CSc1cccc(C(F)(F)F)c1	NS3 helicase inh 37 | NS3 helicase cf inactive | DNA FID counter inactive
Cc1cc(Cl)ccc1Oc1ccccc1C(=O)CC#N	NS3 helicase inh 37 | NS3 helicase cf 53 | DNA FID counter inactive | FID counter DR inactive
Cc1cccc(Nc2ccc([N+](=O)[O-])cc2C(=O)O)c1	NS3 helicase inh 37 | NS3 helicase cf 66 | DNA FID counter inactive
Cc1onc(-c2ccccc2)c1C(=O)O/N=C(\N)c1ccc([N+](=O)[O-])o1	HSF1 activator inconclusive
Cc1ccc(NS(=O)(=O)c2ccc3c(c2)CCN3C(=O)CCC(=O)O)cc1Cl	NS3 helicase inh 48.0 | NS3 helicase cf inactive | DNA FID counter inactive
COc1ccc(CNC(=O)C2CCN(S(=O)(=O)N3CCCCC3)CC2)c(OC)c1	none
NNC(=O)c1oc2nc(-c3ccco3)cc(-c3ccco3)c2c1N	NS3 helicase inh 50.9 | NS3 helicase cf inactive | DNA FID counter inactive
CC(C)(C)C(=O)NC1CC2CCCC(C1)N2C(=O)Nc1ccccc1 (centres undefined)	none
Cc1ccc(/C=C/C(=O)c2ccccc(=O)c2O)cc1C	HSF1 activator 76, NS3 helicase inh 40 | NS3 helicase cf 85 | DNA FID counter inactive | FID counter DR inactive
C(=Nc1cccc2c(N=Cc3ccco3)cccc12)c1ccco1	NS3 helicase inh 37 | NS3 helicase cf inactive | DNA FID counter inactive
O=C(N/C(=C/c1ccccc1F)C(=O)N1CCCCC1)c1ccccc1	none
CC1(C)Oc2cc(N)c([N+](=O)[O-])cc2O1	NS3 helicase inh 53.6 (no result: Lipid droplet) | NS3 helicase cf inactive | DNA FID counter inactive
O=C(CN1CCN(S(=O)(=O)c2ccc(Br)cc2)CC1)c1ccc(O)c(O)c1	none
Cc1ccc(S(=O)(=O)N2CCC(C(=O)NNC(=O)c3cccnc3)CC2)cc1	none
O=C(NC12CC3CC(CC(C3)C1)C2)c1ccc(-c2ccc(Cl)cc2)o1	none
CCOC(=O)c1cc2c(=O)n3ccccc3nc2n(Cc2ccco2)c1=NC(=O)c1ccc(OC)cc1OC	NS3 helicase inh 51.1 | NS3 helicase cf inactive | DNA FID counter inactive
COc1cc(OC)c(-n2cc(-c3ccc(OC)c(OC)c3)[nH]c2=S)cc1Cl	none
CCN(CC)c1ccc(N=Cc2ccccc2[N+](=O)[O-])cc1	NS3 helicase inh 41.3 | NS3 helicase cf inactive | DNA FID counter inactive
O=C(COC(=O)c1ccccc1SCC(=O)N1CCCC1)Nc1ccccc1	NS3 helicase inh 38.0 | NS3 helicase cf inactive | DNA FID counter inactive
O=C(Nc1ccc(N=Nc2ccccc2)cc1)c1ccc(Cl)cc1Cl	none (no result: Lipid droplet)
Cc1cc(O)c2c(C)c(CC(=O)N3CCN(C(=O)C4COc5ccccc5O4)CC3)c(=O)oc2c1 (centres undefined)	NS3 helicase inh 46 | NS3 helicase cf inactive | DNA FID counter inactive
C=CCn1c(SCc2nc3sc(C(=O)O)c(C)c3c(=O)[nH]2)nnc1-c1ccccc1	NS3 helicase inh 41 | NS3 helicase cf inactive | DNA FID counter inactive
Cn1cc(CN2CCC(N3CCNC(=O)CC3)CC2)c(-c2ccccc2F)n1	none
CCc1ccccc1NC(=S)N(CCN(C)C)Cc1cccs1	none
N#Cc1ccc(C(=O)NNC(=O)c2ccncc2)cc1	none
Cc1cc(C)nc(NC(=O)c2ccc(Br)cc2)n1	none (no result: Lipid droplet)
CC(=O)Nc1ccc(NC(=O)COc2ccc([N+](=O)[O-])cc2)cc1	none
CCOc1ccc(-c2csc(/C(C#N)=C\c3ccc(O)c([N+](=O)[O-])c3)n2)cc1	none
O=C(O)c1cc(N/N=C/c2ccc(OCc3ccccc3)cc2)ccc1Cl	NS3 helicase inh 41.6 | NS3 helicase cf 67.2 | DNA FID counter inactive
CCCCc1c(C)nc2c(OC)cccc2c1SCC(=O)O	NS3 helicase inh 37.0 | NS3 helicase cf inactive | DNA FID counter inactive
Clc1cccc(Cl)c1C1Nc2cccc3cccc(c23)N1	NS3 helicase inh 75 | NS3 helicase cf inactive | DNA FID counter inactive
COC(=O)c1ccc(Cn2nnc3c(=O)[nH]c(C4CCCN(S(=O)(=O)c5cccc(Cl)c5)C4)nc32)cc1 (centres undefined)	NS3 helicase inh 38 | NS3 helicase cf inactive | DNA FID counter inactive
Cc1ccc(NC(=O)c2cc([N+](=O)[O-])ccc2N2CCOCC2)cc1S(=O)(=O)N1CCOCC1	none
COC(=O)c1cc(C(=O)c2ccc(C(C)(C)C)cc2)c[nH]1	none
O=C1CSC(=S)N1/N=C/c1ccc(Cl)c([N+](=O)[O-])c1	NS3 helicase inh 44.1 | NS3 helicase cf 50.8 | DNA FID counter inactive
COC(=O)CN1C(=O)[C@H]2[C@@H](c3ccc(C)o3)N3C(=O)CN(CCO)C(=O)[C@@]3(Cc3ccccc3)[C@H]2C1=O	NS3 helicase inh 45 | NS3 helicase cf inactive | DNA FID counter inactive
O=[N+]([O-])c1ccc(/C=C/c2ccc3cccc(O)c3n2)cc1	NS3 helicase inh 50 (no result: Lipid droplet) | NS3 helicase cf inactive | DNA FID counter inactive
Cc1cc(Cl)ccc1OCC(=O)Nc1nc(-c2cccs2)cs1	none (no result: Lipid droplet)
Cc1ccc(C(=O)/C=C/c2cc(Br)cc(Br)c2O)o1	HSF1 activator 89.3, NS3 helicase inh 36.9 | NS3 helicase cf 48.4 | DNA FID counter inactive | FID counter DR inactive
O=C(ONC1=NCCCCC1)c1ccc([N+](=O)[O-])cc1	none
COCCn1c(C)cc(C2=NNC(=Nc3ccc(Cl)cc3Cl)SC2)c1C	NS3 helicase inh 37 (no result: Lipid droplet) | NS3 helicase cf inactive | DNA FID counter inactive
C=CCn1c(SCCOc2ccccc2)nnc1C(C)NC(=O)c1ccccc1 (centres undefined)	none (no result: Lipid droplet)
COCCC(=O)N1CCC(Oc2ccc(C(=O)NCc3cccc(C)n3)cc2)CC1	none
